B1: NELF-E aptamer (parent)
chain: CCCAACGACUGCCGAGCGAGAUUACGCUUGAGCGCCCCACUGAGGAUGCCCACGGGCGAUUGGGGCACGG

Variants of: B1
Assay: HiTS-RAP
Conditions: with NELF-E (Drosophila)
Outline: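 Aptamer DNA templates carrying a T7 promoter and ter site were sequenced on an Illumina GAIIx flowcell, then transcribed in situ by T7 RNA polymerase and halted by GST-Tus (30 minutes, 37°C). Clusters were imaged after 30-minute room-temperature equilibration with NELF-E-mOrange at 0.064 to 1000 nM in HEPES binding buffer, and only the first binding curve was used. Intensities were normalised to sequencing intensity and averaged per sequence. Kd came from weighted Hill fits, keeping fits with variance below 1,000,000.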

| Variant | Kd |
| --- | --- |
| CCCGACGACUGCCGAGCGAGAUGACGCUUGAGCGCCCCACUGAGGAUGCCCACGGGCGAUUGGGGCACGG [A4G U23G] | 5.42 nM |
| CCCAACGUCUGCCGAGCGAGAUUACGCUUGAGCGCCCCACUGAGGAUGCCCGCGGGCGAUUGGGGCACGG [A8U A52G] | 5.67 nM |
| CCCAACGACGGCCGAGCGAGAUCACGCUUGAGCGCCCCACUGAGGAUGCCCACGGGCGAUUGGGGCACGG [U10G U23C] | 4.23 nM |
| CCCAACGACUGCCGAGCGAGAGUACGCUUGAGCGCCCCACUGAGGAUGCCCACGGGCGAUUGGGUCACGG [U22G G65U] | 6.22 nM |
| CCCAACGACUGCCGGGCGAGAGUACGCUUGAGCGCCCCACUGAGGAUGCCCACGGGCGAUUGGGGCACGG [A15G U22G] | 5.78 nM |
| CCCAACGACUGCCGAGCGAUAUGACGCUUGAGCGCCCCACUGAGGAUGCCCACGGGCGAUUGGGGCACGG [G20U U23G] | 6.37 nM |
| CCCAACGACUGCCGAGCGAGAUUACGCUGGAGCGCCCCACUGAGGAUGCCCACGGGCGUUUGGGGCACGG [U29G A59U] | 23.9 nM |
| CCCAGCGACUGCCGAUCGAGAUUACGCUUGAGCGCCCCACUGAGGAUGCCCACGGGCGAUUGGGGCACGG [A5G G16U] | 7.42 nM |
| CCCAACGACUGCCUGGCGAGAUUACGCUUGAGCGCCCCACUGAGGAUGCCCACGGGCGAUUGGGGCACGG [G14U A15G] | 6.08 nM |
| CCCAACGACUGCCGAGCGAGAUUACGCUUGAGCGCCCCACGGAGGAGGCCCACGGGCGAUUGGGGCACGG [U41G U47G] | 7.59 nM |
| CCCAACGACUGCCGAGCGAGAUUACGCUUGAGCGCCCCACUGAGGAUGCCCACGGGGGAUUGGGGCACGG [C57G] | 6.36 nM |
| CCCAACGACUGCCGAGCGAUAUUACGCUUGAGCGCCCCACUGAGGAUGCCCACGGGUGAUUGGGGCACGG [G20U C57U] | 7.84 nM |
| CCCAAGGACUGCCGAGCGAGAUUACGCUUGAGCACCCCACUGAGGAUGCCCACGGGCGAUUGGGGCACGG [C6G G34A] | 8 nM |
| CCCAACGACUGCCGAGCGAGAGUACGUUUGAGCGCCCCACUGAGGAUGCCCACGGGCGAUUGGGGCACGG [U22G C27U] | 4.34 nM |
| CCCAACGACAGCCGAGCGGGAUUACGCUUGAGCGCCCCACUGAGGAUGCCCACGGGCGAUUGGGGCACGG [U10A A19G] | 6.65 nM |
| CCCAACUACUGCCGAGCGAGAUUACGCUUGAGCGCCCCAUUGAGGAUGCCCACGGGCGAUUGGGGCACGG [G7U C40U] | 80.4 nM |
| CCCUACGACUGCCGAGCGAGAUUACGCUUGAGCGCCCCGCUGAGGAUGCCCACGGGCGAUUGGGGCACGG [A4U A39G] | 10.9 nM |
| CCCAUCGACUGCCGAGCGAGUUUACGCUUGAGCGCCCCACUGAGGAUGCCCACGGGCGAUUGGGGCACGG [A5U A21U] | 6.61 nM |
| CCCAACGACUGCCGAGCGAGAUUGCGCUUGAGCGCCCCACUGAGGAUGCCUACGGGCGAUUGGGGCACGG [A24G C51U] | 8.86 nM |
| CCCAACGACUGCCGGGCGAGAUGACGCUUGAGCGCCCCACUGAGGAUGCCCACGGGCGAUUGGGGCACGG [A15G U23G] | 5.24 nM |

| Variant | Kd |
| --- | --- |
| CCCAACGACUGCCGAGCGAGAUUGCGCUUGAGCGCCCCACUGAGGAUGCCCACGGGCGAUUGGGGCACGG [A24G] | 5.47 nM |
| CCCAACGACUGCCGAGCGAGAUGACGCUUGAGCGCCCCACUGAGGAUGCCCACGUGCGAUUGGGGCACGG [U23G G55U] | 8.32 nM |
| CCCAACGAGUGCCGAGCGAGAUUACGCUUGAGCGCCCCACUGAGGAUGCCCACUGGCGAUUGGGGCACGG [C9G G54U] | 6.83 nM |
| CCCAACGGCUGCCGAGCGAGAUUACGCUGGAGCGCCCCACUGAGGAUGCCCACGGGCGAUUGGGGCACGG [A8G U29G] | 5.77 nM |
| CCCAACGACUGCCGAGCGAGAUUGUGCUUGAGCGCCCCACUGAGGAUGCCCACGGGCGAUUGGGGCACGG [A24G C25U] | 6.02 nM |
| CCCAACGACUGCCGAGCGAGAGUACGCUUGAGCGCCCCACUGAGGAUGCCCACGGGCGAUUGGUGCACGG [U22G G64U] | 6.37 nM |
| CCCAACGACUGCGGAGCGAGAUUACGCUUGAGCGCCCCACUGAGGAUGCCCACGGGCGAUUAGGGCACGG [C13G G62A] | 32.4 nM |
| CCCAACGACUGCCGAGCGAGAUGACGCUUGAACGCCCCACUGAGGAUGCCCACGGGCGAUUGGGGCACGG [U23G G32A] | 5.52 nM |
| CCCAACGACUGCCGAGCGAGAUGACGCUUGAGCGCCCCACUGAGGAUGCCCACGGGCGAUUGGGGCGCGG [U23G A67G] | 6.23 nM |
| CCCAACGACUGCCGUGCGAGAUUACGCUUGAGCGCCCCACUGAGGAUGCCCACGGGUGAUUGGGGCACGG [A15U C57U] | 14.3 nM |
| CCCAACGACUGCCGAGCGAGAGUACGCUUGAGCGCCCCACUGAGGAUGCCCACGGGCGAUUGAGGCACGG [U22G G63A] | 14.9 nM |
| CCCAACGACUGCCGAGCGAGAGUACGCUUGAGCGCCCCACUGAGGAUGCCCACGGGCGAUUGGGGCUCGG [U22G A67U] | 7.3 nM |
| CCCAACGACUGCUGAGUGAGAUUACGCUUGAGCGCCCCACUGAGGAUGCCCACGGGCGAUUGGGGCACGG [C13U C17U] | 4 nM |
| CCCAACGACUGGCGAGCGAGAUUACGCUUGAGUGCCCCACUGAGGAUGCCCACGGGCGAUUGGGGCACGG [C12G C33U] | 6 nM |
| CCCAACGACGGCCGAGCGAGAUUACGCUUGAGCGCCCCACUGAGAAUGCCCACGGGCGAUUGGGGCACGG [U10G G45A] | 68.6 nM |
| CCCAACGACUGCCGAGCGAGAUUACGCUCGAGCGCCCCACGGAGGAUGCCCACGGGCGAUUGGGGCACGG [U29C U41G] | 5.09 nM |
| CCCAACGACUGCCGAGGGAGAUUACGCUUGAGCGCCCCGCUGAGGAUGCCCACGGGCGAUUGGGGCACGG [C17G A39G] | 8.44 nM |
| CCCAACGACUGCCUAGCGAGGUUACGCUUGAGCGCCCCACUGAGGAUGCCCACGGGCGAUUGGGGCACGG [G14U A21G] | 6.69 nM |
| CCCAAGGACUGCCGAACGAGAUUACGCUUGAGCGCCCCACUGAGGAUGCCCACGGGCGAUUGGGGCACGG [C6G G16A] | 5.84 nM |
